# Screens as filed in PubChem.
# H69AR growth 86K – blocks growth of human H69AR lung tumor cells; H69AR lung tumor viability, ATP luminescence, 72 h; stronger effect = lower value; viability, % at 10 µM; actives 6% (n = 85,000);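 active means viability at or below 40%; inactive means viability above 40%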;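 further: multidrug resistant small cell line overexpressing MRP-1 efflux transporter; 100% = mean luminescence of untreated control wells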
# HCT116 bCat-KO – beta-catenin-lacking colon tumor cell growth suppression. HCT116 beta-catenin knockout viability, CellTiter-Glo, 60 h; stronger effect = lower value. actives 1.5% (n = 140,000). viability, % at 10 µM;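 active means viability at or under a set limit, the compound median less 4 SD, cut at about 6% in these data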;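 further: 0% = Hyamine 1622 control at 20 µM and 100% = untreated cell control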
# HUVEC inhibit – human endothelial cell proliferation inhibition; HUVEC proliferation, CellTiter-Glo luminescence, 72 h; stronger effect = lower value; viability, % at 10 µM (by protocol); actives 1.1% (n = 86,000); AID 648;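 active means viability at or below 30%; inactive means viability above 30%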;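 further: 100% = median luminescence of DMSO-only cell control wells on each plate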
# HCT116 PTEN-null – PTEN-deleted cell growth suppression. HCT116 PTEN-null viability, CellTiter-Glo, 60 h; stronger effect = lower value. viability, % at 10 µM. actives 1.2% (n = 140,000);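 active means viability at or below a set limit, 4 SD under the median of all tested compounds, cut at about 3.7% in these data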;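 further: PTEN knockout HCT116 line with beta catenin targeted HCT116 as companion control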
# Lung fibro prol – blocks proliferation of human lung fibroblasts. actives 1.1% (n = 85,000). AID 719. LL 47 human lung fibroblast viability, ATP luminescence; stronger effect = lower value. viability, % at 10 µM;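 active means viability at or below 50% in the single dose screen; inactive means viability above 50%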;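 further: compound exposure lasted 72 h before the ATP readout; 100% = median luminescence of untreated cell-only wells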
#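 Material: human lung fibroblast line LL 47, low passage; Evaluation: viability percentage against median untreated-cell control; Buffer or medium: 15% FBS in IMEM; Incubation: 72 h compound exposure at 37 °C after overnight plating; Dosing: 0.1% DMSO in all compound wells; Measured by: CellTiter-Glo luminescence.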
# The depositor's hits bear a star; / = not tested or not shown. The entries come from a sample that favours hits as a whole.
SMILES,H69AR growth 86K,HCT116 bCat-KO,HUVEC inhibit,HCT116 PTEN-null,Lung fibro prol
Cc1ccc(Sc2oc(/C=N/n3cnnc3)cc2Br)cc1,23*,19,91,12,71
CCOC(=O)/C(=C\c1cccnc1)C(=O)c1cc(C(C)=O)c(Nc2ccccc2)s1,1.8*,2.2*,4.1*,2.2*,19*
CC1(C)N=C(SCC(=O)Nc2ccc(Cl)cc2)C(c2ccccc2)=N1,50,65,84,72,94
COn1c(C)c(C(C)=O)c2c3no[n+]([O-])c3ccc21,/,98,/,103,/
CCOc1cc(C(=O)NCCCn2ccnc2)cc(OCC)c1OCC,/,90,/,92,/
CC(C)CN=c1cc(-c2ccccc2)oc2ccc(Cl)cc12,55,15,101,14,79
CC(C)n1nc(C(=O)Nc2nc3ccc(S(C)(=O)=O)cc3s2)c2ccccc2c1=O,92,29,107,29,50*
COc1ccc(Cc2nc(-c3ccc(NC(=O)c4cccnc4)cc3)no2)cc1,6.0*,95,120,98,102
CC(Nc1ccc(Cl)cc1)c1cc(Cl)ccc1O (stereo unspecified),39*,78,71,92,90
CCCn1c(=O)c2ccccc2n2c(Sc3nnnn3-c3ccccc3)nnc12,33*,53,94,48,97
NNc1nc(-c2ccccc2)cc(-c2ccccc2O)n1,/,33,/,38,/
CCCc1nc(SCC(=O)N2CCC(Cc3ccccc3)CC2)c2c(=O)n(C)c(=O)n(C)c2n1,42,8,3.2*,1.4*,105
COc1cc(/C=N/NC(=O)CN2CCCCC2)ccc1OCc1ccc(Br)cc1,/,91,/,92,/
O=C(Nc1nc2ccccc2n1CCN1CCOCC1)c1cn(-c2ccccc2)nc1-c1ccccc1,19*,17,63,10,53
Nc1c(S(=O)(=O)c2ccccc2)c2nc3ccccc3nc2n1/N=C/c1cccc(O)c1,1.4*,9,6.9*,3.6*,100
CC1SC(C)C(=O)N(CC(=O)NCc2ccc(F)cc2)C1=O (stereo unspecified),/,100,/,96,/
CCOc1cccc(NC(=O)C2CC(=O)N(C)C(=Nc3cccc(F)c3)S2)c1 (stereo unspecified),/,88,/,78,/
CCOC(=O)c1c(C)[nH]c(C(=O)OCC(=O)Nc2ccc(OCC)cc2)c1C,/,90,/,98,/
COc1ccccc1N(C)S(=O)(=O)c1ccc(C(=O)OCC(=O)c2c[nH]c3ccccc23)cc1,/,81,/,84,/
CN1CCc2c(sc3c2C(=O)NC(c2cn(Cc4ccccc4)c4ccccc24)N3)C1 (stereo unspecified),3.4*,76,68,70,53
CCOC(=O)C1Cc2cc3c(cc2C1=O)CC(C(=O)OCC)C3=O (stereo unspecified),20*,95,110,92,103
Cc1ccnc(SCc2cc(=O)c(OC(=O)c3ccc(Cl)c([N+](=O)[O-])c3)co2)n1,/,101,/,102,/
CN(c1cccc(Cl)c1)S(=O)(=O)c1cccc(C(=O)NC2=NCCS2)c1,40*,46,89,44,100
CCOC(=O)Cn1c2ccccc2c2nc3ccccc3nc21,6.1*,21,107,44,96
COc1ccc(CN(C(=O)CSc2nnc(-c3c[nH]c4ccccc34)o2)c2ccc(F)cc2)cc1OC,11*,6,18*,5,51
SMILES,H69AR growth 86K,HCT116 bCat-KO,HUVEC inhibit,HCT116 PTEN-null,Lung fibro prol
Cn1c2ccccc2c2c(C(=O)N3CCN(c4ccccc4)CC3)cn(C3CCCC3)c(=O)c21,72,78,72,64,100
O=C(CNc1ccc(Br)cc1)NNC1=NCCC1,/,84,/,97,/
O=C(CCN1C(=O)C2C3CC(C(Br)C3Br)C2C1=O)OCC(=O)c1ccccc1 (stereo unspecified),/,91,/,102,/
Cc1ccc(N(Cc2cc3cc(C)ccc3[nH]c2=O)S(=O)(=O)c2ccccc2)cc1,/,66,/,75,/
Cc1cc(N/N=C/c2ccc(O)cc2O)nc(-c2ccccc2O)n1,/,5.9*,/,2.7*,/
CCOC(=O)N1CC=C2C(C#N)=C(N)C(C#N)(C#N)[C@H](c3ccc(OCC)c(OCC)c3)[C@H]2C1,26*,94,60,97,79
COc1ccc(/C=N/NC(=O)COc2ccccc2-c2ccccc2)cc1,/,15,/,17,/
Cc1ccc(Cn2nnnc2CN2CCC(c3nc4ccc(Cl)cc4[nH]3)CC2)cc1,/,23,/,14,/
CN(C)/C=N/C(=S)Nc1ccc(Br)cc1F,96,98,104,91,108
Cc1cc(O)ccc1NC(=O)CCN1C(=O)c2ccc([N+](=O)[O-])cc2C1=O,/,99,/,98,/
CCn1nnnc1SCC(=O)c1cc(OC)ccc1OC,93,98,93,97,95
c1ccc(-c2cc(-c3nnc4n3N=C(c3ccc5ccccc5c3)CS4)[nH]n2)cc1,/,6,/,1.9*,/
O=C(/C=C1\NCC2c3ccccc3CCN2C1=O)c1ccccc1 (stereo unspecified),/,91,/,90,/
O=C(/C=C/c1ccco1)NC(=S)NNC(=O)c1ccco1,62,60,28*,62,92
Cn1c(/C=C/c2ccc([N+](=O)[O-])o2)nc2ccccc2c1=O,-0.5*,1.8*,16*,1.5*,5.2*
COc1ccc(Oc2c(Cl)cnn(-c3ccc(Cl)c(Cl)c3)c2=O)cc1,/,1.0*,/,0.7*,/
COc1cc(CNc2ccc(CNc3ncn[nH]3)cc2)ccc1OCc1ccccc1,/,38,/,57,/
COc1cccc(C(=O)COC(=O)c2ccc(NC(C)=O)cc2)c1,/,97,/,97,/
Cc1ccc(CN=Cc2[nH]c3ccc(Br)c(Cl)c3c2O)cc1,33*,81,64,78,103
COc1ccc(NC(=O)Cc2coc3cc(C)c(C(C)C)cc23)cc1S(=O)(=O)N1CCOCC1,/,54,/,50,/
COc1ccc(CN2CCn3ncc(C(=O)Nc4cc(C)cc(C)c4)c3C2=O)cc1,50,78,10*,78,81
CCOC(=O)N1CCC(NC(=O)c2cnn3c(C(F)(F)F)cc(-c4cccc(OC)c4)nc23)CC1,98,/,48,/,27*
CCCCOc1ccccc1NC(=O)c1ccco1,82,96,94,98,99
O=C(NC1CCCC1)c1ccc(CS(=O)(=O)c2ccc(Br)cc2)o1,89,90,102,96,101
Cc1ccc(NC(=O)CSc2nc(-c3ccco3)cc(C(F)(F)F)n2)cc1C,22*,29,48,26,72
O=C(Nc1ccc(N2CCCC2)cc1)C(Cl)c1ccccc1 (stereo unspecified),22*,72,97,92,92
O=C(Nc1ccc(F)cc1)N(CCCN1CCOCC1)Cc1cc2cc3c(cc2[nH]c1=O)OCCO3,61,62,81,66,90
